Laboratory results reported in ChEMBL document CHEMBL4014346, “Lead Optimization Generates CYP11B1 Inhibitors of Pyridylmethyl Isoxazole Type with Improved Pharmacological Profile for the Treatment of Cushing's Disease” (J Med Chem, 2017).

Tests used:
[1] = biological target: T1, Cytochrome P450 11B2, mitochondrial (Homo sapiens, UniProt P19099); test: Inhibition of human CYP11B2 expressed in hamster V79MZ cells using [1,2-3H]-11-deoxycorticosterone as substrate after 6 hrs by HPLC analysis; format: ADME, cell-based
T1 sequence (P19099 whole entry): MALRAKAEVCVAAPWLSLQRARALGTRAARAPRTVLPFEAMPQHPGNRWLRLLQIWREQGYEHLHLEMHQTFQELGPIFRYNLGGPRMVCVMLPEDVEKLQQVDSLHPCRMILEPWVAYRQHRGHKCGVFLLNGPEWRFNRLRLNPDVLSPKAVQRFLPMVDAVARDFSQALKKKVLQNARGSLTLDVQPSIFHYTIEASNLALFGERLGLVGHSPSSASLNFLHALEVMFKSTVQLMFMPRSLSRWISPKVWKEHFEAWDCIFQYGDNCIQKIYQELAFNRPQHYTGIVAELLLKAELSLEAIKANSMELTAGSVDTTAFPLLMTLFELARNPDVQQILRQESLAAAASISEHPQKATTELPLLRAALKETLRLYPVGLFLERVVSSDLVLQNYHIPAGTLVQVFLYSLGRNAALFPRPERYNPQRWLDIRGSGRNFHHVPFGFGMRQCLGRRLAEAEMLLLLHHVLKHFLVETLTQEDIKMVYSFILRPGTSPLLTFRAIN
Procedure, shortened: (§1)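 V79MZ cells expressing recombinant human CYP11B1 or CYP11B2, or rat CYP11B1, incubated with [1,2-³H]-11-deoxycorticosterone (100 nM) and inhibitor over a range of concentrations; ketoconazole as reference.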

[2] = Selectivity ratio of IC50 for human CYP11B2 expressed in hamster V79MZ cells to IC50 for human CYP11B1 expressed in hamster V79MZ cells; procedure, shortened: as §1
[3] = AUC (0 to infinity) in Sprague-Dawley rat at 28 mg/kg, po administered as single dose by HPLC-MS/MS analysis; format: ADME, organism-based; design: dose 28 mg/kg, route oral, time infinity; conditions: in vivo
[4] = Cmax in Sprague-Dawley rat at 28 mg/kg, po administered as single dose by HPLC-MS/MS analysis; format: ADME, organism-based; design: dose 28 mg/kg, route oral; conditions: in vivo
Procedure, shortened: (§2)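 Female Sprague-Dawley rats (244–299 g), 2 animals, given one oral dose under 2% isoflurane as a freshly sonicated suspension in 0.5% porcine gelatin/5% mannitol in water. Tail-vein plasma precipitated with acetonitrile plus diphenhydramine internal standard, quantified by HPLC-MS/MS in duplicate. Noncompartmental analysis; Cmax and Tmax read directly from the concentration–time curve; F derived against iv dosing.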

[5] = Clearance in Sprague-Dawley rat at 5 mg/kg, iv administered as single dose by HPLC-MS/MS analysis; format: ADME, organism-based; conditions: in vivo
Procedure, shortened: (§3)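 Female Sprague-Dawley rats (244–299 g), 2 animals; single iv dose in PEG300/ethanol/water (60/10/30), under 2% isoflurane anesthesia. Tail-vein blood taken into sodium citrate, plasma spun down, precipitated with acetonitrile containing diphenhydramine internal standard, analysed by HPLC-MS/MS with duplicate injections. Mean parameters from noncompartmental analysis.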

[6] = Cmax in Sprague-Dawley rat at 5 mg/kg, iv administered as single dose by HPLC-MS/MS analysis; format: ADME, organism-based; design: dose 5 mg/kg, route intravenous; conditions: in vivo; procedure, shortened: as §3
[7] = AUC (0 to infinity) in Sprague-Dawley rat at 5 mg/kg, iv administered as single dose by HPLC-MS/MS analysis; format: ADME, organism-based; design: dose 5 mg/kg, route intravenous, time infinity; conditions: in vivo
[8] = Half life in Sprague-Dawley rat at 28 mg/kg, po administered as single dose by HPLC-MS/MS analysis; format: ADME, organism-based; conditions: in vivo; procedure, shortened: as §2
[9] = Oral bioavailability in Sprague-Dawley rat at 28 mg/kg administered as single dose by HPLC-MS/MS analysis; format: ADME, organism-based; conditions: in vivo; procedure, shortened: as §2
[10] = Half life in Sprague-Dawley rat at 5 mg/kg, iv administered as single dose by HPLC-MS/MS analysis; format: ADME, organism-based; conditions: in vivo; procedure, shortened: as §3
[11] = Volume of distribution at steady state in Sprague-Dawley rat at 5 mg/kg, iv administered as single dose by HPLC-MS/MS analysis; format: ADME, organism-based; conditions: in vivo, read-out: Vdss; procedure, shortened: as §3
[12] = tested on: Plasma; test: Plasma concentration in Sprague-Dawley rat at 28 mg/kg, po administered as single dose by HPLC-MS/MS analysis; format: ADME, organism-based; conditions: in vivo; procedure, shortened: as §2
[13] = Tmax in Sprague-Dawley rat at 28 mg/kg, po administered as single dose by HPLC-MS/MS analysis; format: ADME, organism-based; conditions: in vivo; procedure, shortened: as §2
[14] = tested on: Rattus norvegicus; test: Time at which plasma concentration stays above in vitro rat CYP11B1 IC50 in Sprague-Dawley rat at 28 mg/kg, po administered as single dose; procedure, shortened: as §2

IC50 [1] [nM]	AUC(0-inf) [3] [ng·h/mL]	Cmax [4] [µM]	clearance [5] [mL/min/kg]	Cmax [6] [µM]	AUC(0-inf) [7] [ng·h/mL]	half-life [8] [h]	bioavailability [9] [%]	half-life [10] [h]	Vd [11] [L/kg]	concentration [12] [µM]	Tmax [13] [h]	SMILES	Ratio IC50 [2]	Time [14]
82	–	–	–	–	–	–	–	–	–	–	–	Cc1cncc(Cc2cc(-c3ccccc3)no2)c1	16	–
27	10200	6.4	22.6	27.8	3680	3.3	50	4.8	3.1	4.11	2.5	COc1cncc(Cc2cc(-c3ccccc3)no2)c1	–	<=7 hr
